# Calls of active or inactive are those of the source.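 How the source made its calls: active means AC50 at or below twice the top valid dose for that sample, with falling signal; inconclusive means flat curve with inhibition of 30 to 70%, or poor fit; inactive means activity in the wrong direction, plus the rest.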
# Target: Scavenger receptor class B member 1 (Mus musculus) (UniProt Q61009)
# Assay: SR-BI mediated DiI-HDL lipid uptake blockers – ldlA[mSR-BI] CHO cells, fluorescence plate reader, dry powder, set 8, dose response (AID 602285)
# Settings: 3 h
# Summary of the method: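 Material: CHO ldlA cells overexpressing mouse SR-BI; detection: bottom-read DiI fluorescence after PBS washes, excitation 550 nm, emission 595 nm; schedule: 3 h uptake at 37 °C; controls: DMSO as neutral control, BLT-1 as inhibitor control; medium: Ham's F12, fatty acid-free BSA, HEPES pH 7.4; compound: pin-transferred compounds, dose series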
# Chain of Scavenger receptor class B member 1 (Mus musculus) (Q61009 whole entry, looked up): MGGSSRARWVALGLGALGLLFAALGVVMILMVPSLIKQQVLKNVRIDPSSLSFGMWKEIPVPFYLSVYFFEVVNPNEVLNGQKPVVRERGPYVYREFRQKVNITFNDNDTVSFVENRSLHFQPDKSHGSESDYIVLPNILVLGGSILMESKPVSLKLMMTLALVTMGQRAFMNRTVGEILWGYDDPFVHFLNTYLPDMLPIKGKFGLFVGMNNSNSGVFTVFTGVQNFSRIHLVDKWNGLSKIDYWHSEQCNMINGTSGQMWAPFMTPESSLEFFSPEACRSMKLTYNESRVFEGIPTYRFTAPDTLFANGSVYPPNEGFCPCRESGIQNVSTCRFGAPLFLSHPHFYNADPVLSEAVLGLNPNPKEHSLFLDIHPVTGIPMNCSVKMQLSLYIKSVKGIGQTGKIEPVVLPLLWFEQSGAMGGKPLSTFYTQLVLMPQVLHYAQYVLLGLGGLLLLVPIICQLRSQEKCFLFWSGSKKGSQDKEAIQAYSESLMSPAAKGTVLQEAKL
row,AC50,SMILES
1,2.06 µM,C[C@@H]1CN([C@H](C)CO)C(=O)c2cc(NC(=O)C3CC3)ccc2O[C@H]1CN(C)S(=O)(=O)c1ccc(Cl)cc1
2,> 70 µM (inactive),C[C@@H]1CN([C@H](C)CO)C(=O)c2cc(NC(=O)CCCN(C)C)ccc2O[C@H]1CN(C)S(=O)(=O)c1ccc(Cl)cc1
3,1.75 µM,COc1ccc(NC(=O)N(C)C[C@@H]2Oc3ccc(NC(=O)Cc4cn(C)c5ccccc45)cc3C(=O)N([C@H](C)CO)C[C@H]2C)cc1
4,17.9 µM,C[C@@H]1CN([C@H](C)CO)C(=O)c2cc(NC(=O)Cc3cn(C)c4ccccc34)ccc2O[C@H]1CN(C)C
5,4.95 µM,C[C@@H]1CN([C@H](C)CO)C(=O)c2cc(NC(=O)CCN3CCOCC3)ccc2O[C@H]1CN(C)S(=O)(=O)c1ccc(Cl)cc1
6,> 70 µM (inactive),C[C@H](CO)N1C[C@H](C)[C@H](CN(C)CC2CCCCC2)Oc2c(NS(=O)(=O)c3cn(C)cn3)cccc2C1=O
7,6.39 µM,C[C@@H]1CN([C@H](C)CO)C(=O)c2cc(NC(=O)Cc3cn(C)c4ccccc34)ccc2O[C@H]1CN(C)S(=O)(=O)c1cn(C)cn1
8,10.7 µM,C[C@@H]1CN([C@@H](C)CO)C(=O)c2cc(NC(=O)NC3CCCCC3)ccc2O[C@H]1CN(C)Cc1ccncc1
9,9.87 µM,C[C@@H]1CN([C@H](C)CO)C(=O)c2cc(NC(=O)Cc3cn(C)c4ccccc34)ccc2O[C@H]1CN(C)S(C)(=O)=O
10,9.24 µM,C[C@@H]1CN([C@H](C)CO)C(=O)c2cc(NC(=O)Cc3cn(C)c4ccccc34)ccc2O[C@H]1CN(C)CC1CCCCC1
11,4.92 µM,C[C@@H]1CN([C@H](C)CO)C(=O)c2cc(NC(=O)Cc3cn(C)c4ccccc34)ccc2O[C@H]1CN(C)C(=O)Nc1ccccc1
12,0.094 µM,Cc1noc(C)c1NC(=O)N(C)C[C@H]1Oc2cc(C#CCC3CCCC3)ccc2S(=O)(=O)N([C@H](C)CO)C[C@@H]1C
13,7.1 µM,Cc1noc(C)c1NC(=O)Nc1ccc2c(c1)C(=O)N([C@H](C)CO)C[C@@H](C)[C@H](CN(C)S(=O)(=O)c1ccc(Cl)cc1)O2
14,9.18 µM,C[C@@H]1CN([C@H](C)CO)C(=O)c2cc(NC(=O)Cc3cn(C)c4ccccc34)ccc2O[C@H]1CN(C)C(=O)NC1CCCCC1
15,34.4 µM,C[C@@H]1CN([C@@H](C)CO)C(=O)Cc2cc(N(C)C)ccc2O[C@@H]1CN(C)Cc1ccc(C(=O)O)cc1
16,1.56 µM,C[C@@H]1CN([C@H](C)CO)C(=O)c2cc(NC(=O)Cc3cn(C)c4ccccc34)ccc2O[C@H]1CN(C)C(=O)Nc1ccc(F)cc1
17,8.3 µM,C[C@@H]1CN([C@H](C)CO)C(=O)c2cc(NC(=O)Cc3cn(C)c4ccccc34)ccc2O[C@H]1CN(C)C(=O)Nc1cccc2ccccc12
18,4.6 µM,C[C@@H]1CN([C@H](C)CO)C(=O)c2cc(NC(=O)Cc3cn(C)c4ccccc34)ccc2O[C@H]1CN(C)C(=O)Nc1ccc2c(c1)OCO2

# The next lines start with the compound.
row,SMILES,AC50
1,C[C@@H]1CN([C@H](C)CO)C(=O)c2cc(NC(=O)Cn3cnnn3)ccc2O[C@H]1CN(C)S(=O)(=O)c1ccc(Cl)cc1,10.3 µM
2,C[C@@H]1CN([C@H](C)CO)C(=O)c2cc(NC(=O)Cc3cn(C)c4ccccc34)ccc2O[C@H]1CN(C)S(=O)(=O)c1cccs1,2.36 µM
3,C[C@H]1CN([C@@H](C)CO)C(=O)c2cc(NC(=O)Cc3cn(C)c4ccccc34)ccc2O[C@H]1CN(C)S(=O)(=O)c1ccc(Cl)cc1,12.3 µM
4,C[C@H](C(=O)NC1CCCC1)N(C(=O)Cn1nnc(-c2ccc3c(c2)OCO3)n1)C1CCCCC1,0.0374 µM
5,C[C@@H]1CN([C@H](C)CO)C(=O)c2cc(NC(=O)Cc3cn(C)c4ccccc34)ccc2O[C@H]1CN(C)Cc1ccc(C(F)(F)F)cc1,0.653 µM
6,C[C@@H]1CN([C@H](C)CO)C(=O)c2cc(NC(=O)Cc3cn(C)c4ccccc34)ccc2O[C@@H]1CN(C)S(=O)(=O)c1ccc(Cl)cc1,11.5 µM
7,C[C@@H]1CN([C@H](C)CO)C(=O)c2cc(NC(=O)Cc3cn(C)c4ccccc34)ccc2O[C@H]1CN(C)S(=O)(=O)c1ccc(F)cc1,1.11 µM
8,C[C@@H]1CN([C@H](C)CO)C(=O)Cc2cc(NC(=O)Cc3cn(C)c4ccccc34)ccc2O[C@H]1CN(C)S(=O)(=O)c1ccc(F)cc1,33.2 µM
9,C[C@H]1CN([C@@H](C)CO)C(=O)c2cc(NC(=O)Cc3cn(C)c4ccccc34)ccc2O[C@@H]1CN(C)S(=O)(=O)c1ccc(Cl)cc1,17.4 µM
10,C[C@@H]1CN([C@H](C)CO)C(=O)c2cc(NC(=O)Nc3ccc(F)cc3)ccc2O[C@H]1CN(C)S(=O)(=O)c1ccc(Cl)cc1,0.0708 µM
11,C[C@@H]1CN([C@H](C)CO)C(=O)c2cc(NS(=O)(=O)c3cccs3)ccc2O[C@H]1CN(C)S(=O)(=O)c1ccc(Cl)cc1,3.77 µM
12,C[C@@H]1CN([C@H](C)CO)C(=O)c2cc(NC(=O)Cc3cn(C)c4ccccc34)ccc2O[C@H]1CN(C)Cc1ccc2c(c1)OCO2,0.865 µM
13,C[C@@H]1CN([C@H](C)CO)C(=O)c2cc(NC(=O)Cc3cn(C)c4ccccc34)ccc2O[C@H]1CN(C)Cc1ccccc1,1.55 µM
14,COCC(=O)N1CCc2cc(-c3csc(NC(=O)c4cc(OC)cc(OC)c4)n3)ccc21,< 0.015 µM
15,C[C@@H]1CN([C@H](C)CO)C(=O)c2cc(NC(=O)Cc3cn(C)c4ccccc34)ccc2O[C@H]1CN(C)Cc1ccc(C(=O)Nc2ccccc2N)cc1,1.72 µM
16,C[C@@H]1CN([C@H](C)CO)C(=O)c2cc(NC(=O)Cc3cn(C)c4ccccc34)ccc2O[C@H]1CN(C)Cc1ccncc1,1.3 µM
17,C[C@H](CO)N1C[C@H](C)[C@@H](CN(C)S(=O)(=O)c2ccc(Cl)cc2)Oc2ccc(NC(=O)Cc3cn(C)c4ccccc34)cc2C1=O,8.91 µM
18,C[C@@H]1CN([C@H](C)CO)C(=O)c2cc(NC(=O)Cc3cn(C)c4ccccc34)ccc2O[C@H]1CN(C)S(=O)(=O)c1ccc(Cl)cc1,0.174 µM
19,C[C@@H]1CN([C@H](C)CO)C(=O)c2cc(NS(=O)(=O)c3ccccc3)ccc2O[C@H]1CN(C)S(=O)(=O)c1ccc(Cl)cc1,3.16 µM
20,C[C@@H]1CN([C@H](C)CO)C(=O)c2cc(NC(=O)c3ccncc3)ccc2O[C@H]1CN(C)S(=O)(=O)c1ccc(Cl)cc1,0.593 µM
21,C[C@@H]1CN([C@H](C)CO)C(=O)c2cc(NC(=O)CCC(F)(F)F)ccc2O[C@H]1CN(C)S(=O)(=O)c1ccc(Cl)cc1,0.258 µM
22,O=C(C[C@H]1CC[C@H](NC(=O)CC2CC2)[C@@H](CO)O1)NCc1ccc(Cl)cc1,> 70 µM (inactive)
23,C[C@@H]1CN([C@H](C)CO)C(=O)c2cc(NS(C)(=O)=O)ccc2O[C@H]1CN(C)S(=O)(=O)c1ccc(Cl)cc1,1.64 µM
24,C[C@@H]1CN([C@H](C)CO)C(=O)c2cc(NS(=O)(=O)c3ccc(F)cc3)ccc2O[C@H]1CN(C)S(=O)(=O)c1ccc(Cl)cc1,13.7 µM
25,C[C@@H]1CN([C@H](C)CO)C(=O)c2cc(NC(=O)CCCCCC(=O)Nc3ccccc3N)ccc2O[C@H]1CN(C)S(=O)(=O)c1ccc(Cl)cc1,0.563 µM
26,COc1ccc(-c2nnn(CC(=O)N(C3CCCCC3)C(C)C(=O)NC3CCCCC3)n2)cc1OC (configuration not stated),0.2 µM
27,O=C(C[C@@H]1CC[C@@H](NC(=O)CC2CC2)[C@H](CO)O1)NCc1ccc(Cl)cc1,> 70 µM (inactive)
28,C[C@@H]1CN([C@H](C)CO)C(=O)c2cc(NC(=O)Cc3cn(C)c4ccccc34)ccc2O[C@H]1CN(C)S(=O)(=O)c1ccccc1,0.215 µM

# Same assay, conditions: 3 h, at 11 µM (top of the series)
row,"activity change, negative = inhibition",SMILES
1,inactive,C[C@@H]1CN([C@H](C)CO)C(=O)c2cc(NC(=O)Cc3cn(C)c4ccccc34)ccc2O[C@H]1CN(C)Cc1ccc(Cl)c(Cl)c1
2,inactive,C[C@@H]1CN([C@H](C)CN)C(=O)c2cc(NC(=O)Cc3cn(C)c4ccccc34)ccc2O[C@H]1CN(C)S(=O)(=O)c1ccc(Cl)cc1

# Same assay, conditions: 3 h, at 35 µM (top of the series)
row,"activity change, negative = inhibition",SMILES
1,inactive,Cc1ccccc1-c1ccc2c(c1)O[C@H](CN(C)C(=O)Nc1ccc(F)cc1)[C@H](C)CN([C@H](C)CO)S2(=O)=O
2,inactive,CNC[C@@H]1OCCCC[C@@H](C)Oc2ccc(NS(=O)(=O)c3ccc(Cl)cc3)cc2C(=O)N([C@H](C)CO)C[C@H]1C
3,inactive,C[C@@H]1CN([C@@H](C)CO)C(=O)Cc2cc(NS(=O)(=O)c3cn(C)cn3)ccc2O[C@H]1CN(C)Cc1ccc(Cl)c(Cl)c1
4,inactive,C[C@@H]1CN([C@@H](C)CO)C(=O)Cc2cc(NS(=O)(=O)c3cn(C)cn3)ccc2O[C@@H]1CN(C)Cc1ccc(Cl)c(Cl)c1
5,inactive,Cc1noc(C)c1S(=O)(=O)N(C)C[C@H]1Oc2c(NC(=O)c3nc4ccccc4s3)cccc2C(=O)N([C@H](C)CO)C[C@H]1C
6,inactive,C[C@@H]1CN([C@H](C)CO)S(=O)(=O)c2ccc(C3=CCCCC3)cc2O[C@@H]1CN(C)C(=O)Nc1ccc2c(c1)OCO2
7,inactive,CCCNC(=O)N(C)C[C@@H]1Oc2cc(-c3cncnc3)ccc2S(=O)(=O)N([C@@H](C)CO)C[C@@H]1C

# Continued, compound first:
row,SMILES,"activity change, negative = inhibition"
1,CO[C@H]1CN(C)C(=O)c2ccc(NC(=O)C3CCCC3)cc2OC[C@@H](C)N(C(=O)CC2CC2)C[C@@H]1C,inactive
2,C[C@@H]1CN([C@H](C)CO)C(=O)c2cc(NS(=O)(=O)c3ccc(Cl)cc3)ccc2O[C@H]1CN(C)S(=O)(=O)c1ccc(Cl)cc1,inactive
3,Cc1ccc(S(=O)(=O)Nc2ccc3c(c2)C(=O)N([C@H](C)CO)C[C@@H](C)[C@H](CN(C)S(=O)(=O)c2ccc(Cl)cc2)O3)cc1,inactive
4,CC(C)NC(=O)Nc1cccc2c1O[C@@H](CN(C)Cc1ccc(C(F)(F)F)cc1)[C@@H](C)CN([C@@H](C)CO)C2=O,inactive
5,C[C@@H]1CN([C@H](C)CO)C(=O)c2cc(NC(=O)Cc3cn(C)c4ccccc34)ccc2O[C@H]1CN(C)Cc1ccc(-c2ccccc2)cc1,inactive
6,C[C@@H]1CN([C@H](C)CO)C(=O)c2cc(NC(=O)Nc3ccc(C(F)(F)F)cc3)ccc2O[C@H]1CN(C)S(=O)(=O)c1ccc(Cl)cc1,inactive
7,C[C@@H]1CN([C@H](C)CO)C(=O)c2cc(NC(=O)Cc3cn(C)c4ccccc34)ccc2O[C@H]1CN(C)Cc1ccc(Oc2ccccc2)cc1,inactive
